Laboratory results: ChEMBL document CHEMBL4130485, “Inhibitors of Yellow Fever Virus replication based on 1,3,5-triphenyl-4,5-dihydropyrazole scaffold: Design, synthesis and antiviral evaluation” (Eur J Med Chem, 2017)

Key:
West Nile virus = assay: Antiviral activity against West Nile virus clinical isolate infected in golden hamster BHK21 cells assessed as protection against virus-induced cytopathic effect after 3 to 4 days by MTT assay; assay type: functional, organism-based; conditions: BHK-21
Summary of the method: (§1)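 BHK-21 cells (MDBK for BVDV) seeded at 5×10^4 (BHK) or 3×10^4 (MDBK) cells/well and grown overnight to confluence. Infected at m.o.i. 0.01 in maintenance MEM-Earle with 0.5% inactivated FBS. Serial compound dilutions added 2 h later (final 100, 20, 4, 0.8 µM; DMSO ≤0.1%). Viability read by MTT after 3–4 days at 37 °C. EC50 obtained by linear regression against untreated controls; mean of three determinations.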

dengue virus type 2 = assay: Antiviral activity against Dengue virus type 2 clinical isolate infected in golden hamster BHK21 cells assessed as protection against virus-induced cytopathic effect after 3 to 4 days by MTT assay; assay type: functional, organism-based; conditions: BHK-21; summary of the method: as §1
Human alphaherpesvirus 1 = assay: Antiviral activity against Human herpesvirus 1 KOS ATCC VR 1493 infected in African green monkey Vero 76 cells assessed as protection against virus-induced cytopathic effect after 3 days by crystal violet staining-based plaque reduction assay; assay type: functional, organism-based; conditions: Human alphaherpesvirus 1, KOS, Vero 76, 72 h
[1] = system: Human immunodeficiency virus 1; assay: Antiviral activity against HIV1 3B infected in human MT4 cells assessed as protection against virus-induced cytopathic effect after 4 days by MTT assay; assay type: functional, organism-based; conditions: Human immunodeficiency virus 1, 3B, MT4, 96 h
Summary of the method: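 MT-4 cells (1×10^4/well) in RPMI with serial compound dilutions, infected with 100 CCID50 HIV-1 (m.o.i. 0.01). Viability read by MTT after 4 days at 37 °C. EC50 for 50% protection from cytopathicity obtained by linear regression versus untreated controls; mean of three determinations.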

Enterovirus C = assay: Antiviral activity against Enterovirus C Sabin […] infected in African green monkey Vero 76 cells assessed as protection against virus-induced cytopathic effect after 2 days by crystal violet staining-based plaque reduction assay; assay type: functional, organism-based; conditions: Vero 76, 48 h
Yellow fever virus [2] = assay: Antiviral activity against Yellow fever virus 17D vaccine (Stamaril Pasteur J07B01) infected in golden hamster BHK21 cells assessed as protection against virus-induced cytopathic effect after 3 to 4 days by MTT assay; assay type: functional, organism-based; conditions: BHK-21; summary of the method: as §1
Yellow fever virus [3] = assay: Potency index, ratio of azauridine EC50 to compound EC50 for Yellow fever virus 17D vaccine (Stamaril Pasteur J07B01); assay type: functional
Vaccinia virus = assay: Antiviral activity against Vaccinia virus Lister ATCC VR 1549 infected in African green monkey Vero 76 cells assessed as protection against virus-induced cytopathic effect after 3 days by crystal violet staining-based plaque reduction assay; assay type: functional, organism-based; conditions: Orthopoxvirus vaccinia, ATCC VR 1549, Vero 76, 72 h
[4] = system: Mammalian orthoreovirus 1; assay: Antiviral activity against Reovirus 1 infected in golden hamster BHK21 cells assessed as protection against virus-induced cytopathic effect after 3 to 4 days by MTT assay; assay type: functional, organism-based; conditions: Mammalian orthoreovirus 1, BHK-21; summary of the method: as §1
[5] = Selectivity index, ratio of CC50 for golden hamster BHK21 cells to EC50 for Yellow fever virus 17D; assay type: toxicity; conditions: read-out: Ratio CC50/EC50
Summary of the method: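 Selectivity index calculated as BHK-21 CC50 divided by YFV EC50, both from MTT assays.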

[6] = Cytotoxicity against African green monkey Vero 76 cells assessed as decrease in cell viability after 48 to 96 hrs by MTT assay; assay type: cell-based; conditions: chlorocebus sabaeus
Summary of the method: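 Vero 76 cells seeded at 5×10^5 cells/mL in D-MEM with 10% FBS and incubated with serial compound dilutions at 37 °C, 5% CO2. Viability read by MTT after 48–96 h. CC50 by linear regression versus untreated controls.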

[7] = Cytotoxicity against bovine MDBK cells assessed as decrease in cell viability after 72 hrs by MTT assay; assay type: cell-based, Bos taurus; conditions: cattle
Summary of the method: (§2)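 Uninfected MDBK (6×10^5 cells/mL, 10% horse serum) or BHK (1×10^6 cells/mL, 10% FBS) cells in MEM-Earle with serial compound dilutions at 37 °C, 5% CO2, run in parallel with the antiviral assays. Viability read by MTT after 72 h. CC50 by linear regression; mean of three determinations.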

[8] = system: Vesicular stomatitis Indiana virus; assay: Antiviral activity against Vesicular stomatitis virus Indiana ATCC VR 158 infected in African green monkey Vero 76 cells assessed as protection against virus-induced cytopathic effect after 2 days by crystal violet staining-based plaque reduction assay; assay type: functional, organism-based; conditions: ATCC VR 158, Vero 76, 48 h
[9] = system: Bovine viral diarrhea virus 1; assay: Antiviral activity against Bovine viral diarrhea virus NADL ATCC VR 534 infected in bovine MDBK cells assessed as protection against virus-induced cytopathic effect after 3 to 4 days by MTT assay; assay type: functional, organism-based, Bovine viral diarrhea virus 1-NADL; conditions: Bovine viral diarrhea virus isolates and strains, ATCC VR 534, MDBK; summary of the method: as §1
[10] = Cytotoxicity against golden hamster BHK21 cells assessed as decrease in cell viability after 72 hrs by MTT assay; assay type: cell-based, Mesocricetus auratus, BHK-21; summary of the method: as §2
Human orthopneumovirus = assay: Antiviral activity against Human respiratory syncytial virus A2 ATCC VR 1540 infected in African green monkey Vero 76 cells assessed as protection against virus-induced cytopathic effect after 5 days by crystal violet staining-based plaque reduction assay; assay type: functional, organism-based; conditions: ATCC VR 1540, Vero 76, 120 h
[11] = Antiviral activity against Human enterovirus B Faulkner ATCC VR 185 infected in African green monkey Vero 76 cells assessed as protection against virus-induced cytopathic effect after 3 days by crystal violet staining-based plaque reduction assay; assay type: functional, cell-based; conditions: Faulkner ATCC VR 185, Vero 76, 72 h
[12] = Cytotoxicity against human MT4 cells assessed as decrease in cell viability after 96 hrs by MTT assay; assay type: cell-based
Summary of the method: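 Exponentially growing MT-4 cells seeded at 1×10^5 cells/mL in RPMI-1640 with 10% FBS and incubated with serial compound dilutions at 37 °C, 5% CO2. Viability read by MTT after 96 h. CC50 by linear regression versus untreated controls.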

C[C@@]1(O)[C@H](O)[C@@H](CO)O[C@H]1n1cnc2c(=O)[nH]c(N)nc21 [2'-B-METHYL-GUANOSINE]
EC50 (West Nile virus): 0.8 µM
EC50 (dengue virus type 2): 1.7 µM

NS(=O)(=O)c1ccc(N2N=C(c3ccc(OCc4ccccc4)cc3)CC2c2ccc(F)cc2)cc1 (configuration not stated)
EC50 (Human alphaherpesvirus 1): > 90 µM
EC50 [1]: > 100 µM
EC50 (Enterovirus C): > 90 µM
EC50 (Yellow fever virus [2]): 1.9 µM
Ratio EC50 (Yellow fever virus [3]): 10
EC50 (Vaccinia virus): > 90 µM
EC50 [4]: > 69 µM
EC50 (West Nile virus): > 60 µM
selectivity ratio [5]: 31.6
CC50 [6]: 90 µM
CC50 at 72 h [7]: > 100 µM
EC50 [8]: > 90 µM
EC50 [9]: > 100 µM
CC50 at 72 h [10]: 60 to 69 µM
EC50 (Human orthopneumovirus): > 90 µM
EC50 [11]: > 90 µM
EC50 (dengue virus type 2): > 60 µM
CC50 at 96 h [12]: > 100 µM

COc1c(C)c2c(c(O)c1C/C=C(\C)CCC(=O)O)C(=O)OC2 [MYCOPHENOLIC ACID]
CC50 [6]: 9 µM

NS(=O)(=O)c1ccc(N2N=C(c3ccccc3)CC2c2ccccc2)cc1 (configuration not stated)
EC50 (Human alphaherpesvirus 1): > 22 µM
EC50 [1]: > 42 µM
EC50 (Enterovirus C): > 22 µM
EC50 (Yellow fever virus [2]): > 15 µM
Ratio EC50 (Yellow fever virus [3]): 10
EC50 (Vaccinia virus): > 22 µM
EC50 [4]: > 15 µM
CC50 [6]: 22 µM
CC50 at 72 h [7]: 16 µM
EC50 [8]: > 22 µM
EC50 [9]: > 16 µM
CC50 at 72 h [10]: 15 µM
EC50 (Human orthopneumovirus): > 22 µM
EC50 [11]: > 22 µM
CC50 at 96 h [12]: 42 µM

NS(=O)(=O)c1ccc(N2N=C(c3ccccc3)CC2c2ccccc2Cl)cc1 (configuration not stated)
EC50 (Human alphaherpesvirus 1): > 26 µM
EC50 [1]: > 44 µM
EC50 (Enterovirus C): > 26 µM
EC50 (Yellow fever virus [2]): 2.4 µM
Ratio EC50 (Yellow fever virus [3]): 10
EC50 (Vaccinia virus): > 26 µM
EC50 [4]: > 13 µM
EC50 (West Nile virus): > 14 µM
selectivity ratio [5]: 5.8
CC50 [6]: 26 µM
CC50 at 72 h [7]: 9 µM
EC50 [8]: > 26 µM
EC50 [9]: > 9 µM
CC50 at 72 h [10]: 13 to 14 µM
EC50 (Human orthopneumovirus): > 26 µM
EC50 [11]: > 26 µM
EC50 (dengue virus type 2): > 14 µM
CC50 at 96 h [12]: 44 µM

Cc1cccc(C2CC(c3ccccc3)=NN2c2ccc(S(N)(=O)=O)cc2)c1 (configuration not stated)
EC50 (Human alphaherpesvirus 1): > 25 µM
EC50 [1]: > 37 µM
EC50 (Enterovirus C): > 25 µM
EC50 (Yellow fever virus [2]): > 25 µM
Ratio EC50 (Yellow fever virus [3]): 10
EC50 (Vaccinia virus): > 25 µM
EC50 [4]: > 25 µM
CC50 [6]: 25 µM
CC50 at 72 h [7]: 23 µM
EC50 [8]: > 25 µM
EC50 [9]: > 23 µM
CC50 at 72 h [10]: 25 µM
EC50 (Human orthopneumovirus): > 25 µM
EC50 [11]: > 25 µM
CC50 at 96 h [12]: 37 µM

Cc1ccccc1C1CC(c2ccccc2)=NN1c1ccc(S(N)(=O)=O)cc1 (configuration not stated)
EC50 (Human alphaherpesvirus 1): > 24 µM
EC50 [1]: > 43 µM
EC50 (Enterovirus C): > 24 µM
EC50 (Yellow fever virus [2]): 2.2 µM
Ratio EC50 (Yellow fever virus [3]): 10
EC50 (Vaccinia virus): > 24 µM
EC50 [4]: > 14 µM
EC50 (West Nile virus): > 14 µM
selectivity ratio [5]: 6.4
CC50 [6]: 24 µM
CC50 at 72 h [7]: 18 µM
EC50 [8]: > 24 µM
EC50 [9]: > 18 µM
CC50 at 72 h [10]: 14 µM
EC50 (Human orthopneumovirus): > 24 µM
EC50 [11]: > 24 µM
EC50 (dengue virus type 2): > 14 µM
CC50 at 96 h [12]: 43 µM

NS(=O)(=O)c1ccc(N2N=C(c3ccccc3)CC2c2cccc(Cl)c2)cc1 (configuration not stated)
EC50 (Human alphaherpesvirus 1): > 21 µM
EC50 [1]: 10 µM
EC50 (Enterovirus C): > 21 µM
EC50 (Yellow fever virus [2]): 2.5 µM
Ratio EC50 (Yellow fever virus [3]): 10
EC50 (Vaccinia virus): > 21 µM
EC50 [4]: > 8 µM
EC50 (West Nile virus): > 9 µM
selectivity ratio [5]: 3.6
CC50 [6]: 21 µM
CC50 at 72 h [7]: 2 µM
EC50 [8]: > 21 µM
EC50 [9]: > 2 µM
CC50 at 72 h [10]: 8 to 9 µM
EC50 (Human orthopneumovirus): > 21 µM
EC50 [11]: > 21 µM
EC50 (dengue virus type 2): > 9 µM
CC50 at 96 h [12]: 41 µM

NS(=O)(=O)c1ccc(N2N=C(c3ccccc3)CC2c2cccc(F)c2)cc1 (configuration not stated)
EC50 (Human alphaherpesvirus 1): > 24 µM
EC50 [1]: 13 µM
EC50 (Enterovirus C): > 24 µM
EC50 (Yellow fever virus [2]): ≥ 15 µM
Ratio EC50 (Yellow fever virus [3]): 10
EC50 (Vaccinia virus): > 24 µM
EC50 [4]: > 15 µM
CC50 [6]: 24 µM
CC50 at 72 h [7]: 20 µM
EC50 [8]: > 24 µM
EC50 [9]: > 20 µM
CC50 at 72 h [10]: 15 µM
EC50 (Human orthopneumovirus): > 24 µM
EC50 [11]: > 24 µM
CC50 at 96 h [12]: 44 µM

NS(=O)(=O)c1ccc(N2N=C(c3ccccc3)CC2c2ccccc2F)cc1 (configuration not stated)
EC50 (Human alphaherpesvirus 1): > 28 µM
EC50 [1]: > 42 µM
EC50 (Enterovirus C): > 28 µM
EC50 (Yellow fever virus [2]): > 21 µM
Ratio EC50 (Yellow fever virus [3]): 10
EC50 (Vaccinia virus): > 28 µM
EC50 [4]: > 21 µM
CC50 [6]: 28 µM
CC50 at 72 h [7]: 19 µM
EC50 [8]: > 28 µM
EC50 [9]: > 19 µM
CC50 at 72 h [10]: 21 µM
EC50 (Human orthopneumovirus): > 28 µM
EC50 [11]: > 28 µM
CC50 at 96 h [12]: 42 µM

Nc1nc2c(ncn2COCCO)c(=O)[nH]1 [ACYCLOVIR]
EC50 (Human alphaherpesvirus 1): 1.8 µM
CC50 [6]: > 100 µM

NS(=O)(=O)c1ccc(N2N=C(c3ccccc3)CC2c2ccc(Cl)cc2)cc1 (configuration not stated)
EC50 (Human alphaherpesvirus 1): > 21 µM
EC50 [1]: > 36 µM
EC50 (Enterovirus C): > 21 µM
EC50 (Yellow fever virus [2]): > 32 µM
Ratio EC50 (Yellow fever virus [3]): 10
EC50 (Vaccinia virus): > 21 µM
EC50 [4]: > 32 µM
CC50 [6]: 21 µM
CC50 at 72 h [7]: 11 µM
EC50 [8]: > 21 µM
EC50 [9]: > 11 µM
CC50 at 72 h [10]: 32 µM
EC50 (Human orthopneumovirus): > 21 µM
EC50 [11]: > 21 µM
CC50 at 96 h [12]: 36 µM
